Variants at the floor of the assay were thinned out.
B1: tRNA (parent)
chain: GUUCCGUUGGCGUAAUGGUAACGCGUCUCCCUCCUAAGGAGAAGACUGCGGGUUCGAGUCCCGUACGGAACG

Variants of: B1
Assay: yeast fitness relative to wild type (ratio to wild type); higher = fitter; tRNA-Arg(CCU), competitive growth, 37 C, YPD
In short: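 Variants of the tRNA-Arg(CCU) gene, chemically synthesised with a 3% per-site mutation rate at 69 sites, were placed at the native genomic locus in Saccharomyces cerevisiae. The pooled strains were competed in YPD at 37°C for 24 hours in six parallel replicates. Gene amplicons from the start population and from each end population were read by 100-nucleotide paired-end sequencing. Darwinian fitness relative to wild type came from changes in genotype frequencies; genotypes needed ≥ 100 starting reads, and estimates < 0.5 were set to 0.5.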

U28G A45G G51C A70G and U28A G39A U64G cannot be ordered by yeast fitness: ≤ 0.5 for the first, ≤ 0.5 for the second.

Compared with U28C A57G, U28C A57U A65U is lower in yeast fitness: 0.896 for the first, ≤ 0.5 for the second.

First: U28A G56C G67U
Second: U28C A36C G67C
The yeast fitness of the first is lower: 0.525 for the first, 0.539 for the second.

First: U28A C60A
Second: U28A C60G
The yeast fitness of the first is lower: 0.535 for the first, 0.572 for the second.

First: U28C A36C
Second: U28A G48C A69U A70U
The yeast fitness of the first is higher: 0.579 for the first, ≤ 0.5 for the second.

First: U28C G52A C61U
Second: U28A G41A G67A
The yeast fitness of the first is higher: 0.698 for the first, ≤ 0.5 for the second.

First: U28G C60G
Second: U28G A36G
The yeast fitness of the first is lower: 0.603 for the first, 0.712 for the second.

Going from U28C A45C G50A C62U to U28C C46A, the yeast fitness rises from ≤ 0.5 to 0.992.

Compared with U28C C46G, U28C G51C A65C is lower in yeast fitness: 1.08 for the first, ≤ 0.5 for the second.

First: U28C A40G A70U
Second: C29A A37C A45C U47A
The yeast fitness of the first is higher: 0.603 for the first, 0.573 for the second.

U28C G41C C60A C66U and U28C G41C C49A C61U A70U cannot be ordered by yeast fitness: ≤ 0.5 for the first, ≤ 0.5 for the second.

Compared with C29A A36U A40U C55U G56A U59C, U28C A40G A45C A70U is higher in yeast fitness: ≤ 0.5 for the first, 0.911 for the second.

Going from U28C G68C to U28C G41A, the yeast fitness falls from 0.884 to 0.783.

First: U28C G41C
Second: U28G C29A G41C A43U C66G
The yeast fitness of the first is higher: 0.712 for the first, 0.595 for the second.

C29A A36U and U28G C29A G41C A43U cannot be ordered by yeast fitness: ≤ 0.5 for the first, ≤ 0.5 for the second.

Going from U28A C49G A57G to U28C C29G, the yeast fitness rises from ≤ 0.5 to 0.566.

Compared with U28C C29A, U28A U35C A37C U64A G67A is lower in yeast fitness: 0.703 for the first, ≤ 0.5 for the second.

U28C A43C C46A G48C and U28C G38C G52A cannot be ordered by yeast fitness: ≤ 0.5 for the first, ≤ 0.5 for the second.

U28A G48C A70C and U28C A42C A43C C55G A57G cannot be ordered by yeast fitness: ≤ 0.5 for the first, ≤ 0.5 for the second.

First: U28C C62A
Second: U28C A40G G52C
The yeast fitness of the first is higher: 0.746 for the first, ≤ 0.5 for the second.

Going from U28A C55U to U28A C55G, the yeast fitness falls from 0.739 to 0.537.

First: U28A C55A
Second: U28C C61G
The yeast fitness of the first is lower: 0.52 for the first, 0.583 for the second.

First: U28C C33A A42C A45U A69C
Second: U28C G39C
The yeast fitness of the first is higher: 0.622 for the first, 0.578 for the second.

First: U28C C31U C60U
Second: U28C A45U G48C
The yeast fitness of the first is lower: ≤ 0.5 for the first, 0.638 for the second.

Going from U28G A57U U59C to C29A A37C A40U G63A, the yeast fitness rises from ≤ 0.5 to 0.519.

U28C G38A A40C A45G G48A and C29A A36U G50C C55G C61G cannot be ordered by yeast fitness: ≤ 0.5 for the first, ≤ 0.5 for the second.

First: U28A G56C
Second: U28G A36G A45G A69U
The yeast fitness of the first is lower: ≤ 0.5 for the first, 0.825 for the second.

First: U28C U59G
Second: U28C G52A C61U A70C
The yeast fitness of the first is higher: 0.852 for the first, 0.549 for the second.

Compared with U28C C49G U59C, C29A A37G is higher in yeast fitness: ≤ 0.5 for the first, 0.545 for the second.

First: U28G C30U
Second: U28A G67C
The yeast fitness of the first is lower: 0.693 for the first, 0.774 for the second.

U28A G41A G56A C62U and U28G C46G C49U C61A cannot be ordered by yeast fitness: ≤ 0.5 for the first, ≤ 0.5 for the second.

U28C G38C G51C and U28G C29A G52C A57U cannot be ordered by yeast fitness: ≤ 0.5 for the first, ≤ 0.5 for the second.

First: U28G A40U A43U
Second: U28G A43G
The yeast fitness of the first is higher: 0.878 for the first, 0.643 for the second.

First: U28G A65C
Second: U28C A37C U47C
The yeast fitness of the first is lower: 0.669 for the first, 0.697 for the second.

Compared with U28C C29G C30G A36G, U28C G44A A57G is higher in yeast fitness: ≤ 0.5 for the first, 0.578 for the second.

Going from U28G U32A G38C A65C G67C to U28C G67C, the yeast fitness rises from ≤ 0.5 to 0.845.

Going from U28G C31A C61U to U28C C33G C66A, the yeast fitness rises from ≤ 0.5 to 0.616.

First: U28C C31U
Second: U28G U59A A70C
The yeast fitness of the first is higher: 0.981 for the first, ≤ 0.5 for the second.

U28G C34A U35C and U28G A36G G51A cannot be ordered by yeast fitness: ≤ 0.5 for the first, ≤ 0.5 for the second.

First: U28C A42G U47A
Second: U28G G56C
The yeast fitness of the first is lower: 0.535 for the first, 0.655 for the second.

First: U28C C61U A69U
Second: U28C U54G A57C C62U
The yeast fitness of the first is higher: 0.727 for the first, ≤ 0.5 for the second.

Going from U28G A40C A42G A69C to U28C G58C C62G A70U, the yeast fitness falls from 0.808 to ≤ 0.5.

First: U28G U35C
Second: U28C A42G C55U A70U
The yeast fitness of the first is higher: 0.758 for the first, ≤ 0.5 for the second.

First: U28G C31G A45U C46G G58A
Second: U28C C49U
The yeast fitness of the first is lower: 0.529 for the first, 0.905 for the second.

Going from U28C C33G A40G G51C C61U A65U to U28C G63A A70G, the yeast fitness rises from ≤ 0.5 to 0.685.

Going from U28A C46U A70G to U28C G50U, the yeast fitness falls from 0.634 to 0.602.

Going from U28C A70C to U28C U35A, the yeast fitness falls from 0.878 to 0.578.

Compared with U28C C33U A45U, U28G A42C A57C is higher in yeast fitness: 0.578 for the first, 0.627 for the second.

First: U28A G52C
Second: U28C G56C
The yeast fitness of the first is lower: ≤ 0.5 for the first, 0.53 for the second.

Going from U28C C66A to U28G U32A A43C, the yeast fitness falls from 0.689 to ≤ 0.5.

Going from U28G A57C to U28C U32C C62A, the yeast fitness falls from 0.587 to ≤ 0.5.

U28G C46G C49U and C29A A36C G51A U53C U64C A65U cannot be ordered by yeast fitness: ≤ 0.5 for the first, ≤ 0.5 for the second.

First: U28G G38A C60G A65C A69C
Second: U28A G44A G68A
The yeast fitness of the first is higher: 0.618 for the first, 0.544 for the second.

U28C A37U A57C A69U A70C and U28G C46G C49U A69C cannot be ordered by yeast fitness: ≤ 0.5 for the first, ≤ 0.5 for the second.

Compared with U28C A43C G44C C61G A65U, U28C A43G is higher in yeast fitness: ≤ 0.5 for the first, 0.976 for the second.

Going from U28C A43C to U28C A65G, the yeast fitness rises from 0.758 to 0.998.

Going from U28A G51A A57U to U28G C29A C66U, the yeast fitness falls from 0.598 to ≤ 0.5.

Going from U28A C55G A70G to U28C C55U G67C, the yeast fitness rises from ≤ 0.5 to 0.557.

Going from U28C U54G A70U to U28G C61A, the yeast fitness rises from ≤ 0.5 to 0.561.

U28G U54G A65C G67A and U28G C46G C61U cannot be ordered by yeast fitness: ≤ 0.5 for the first, ≤ 0.5 for the second.

Going from U28C C60A to U28C C60G, the yeast fitness falls from 0.632 to 0.572.

Going from U28C C34G A40G A43G C46G G52A C55U to U28C A42C C55U G68C, the yeast fitness falls from 0.613 to ≤ 0.5.

Compared with U28C C29G C62U, U28A G68A is higher in yeast fitness: ≤ 0.5 for the first, 0.581 for the second.

U28G G38C C62G C66U and U28A U35G C62A cannot be ordered by yeast fitness: ≤ 0.5 for the first, ≤ 0.5 for the second.

Compared with U28A C66U, U28C A37C A40U C55U is lower in yeast fitness: 0.796 for the first, 0.525 for the second.

U28G C31U A40C A70U and U28G C30G A40C A42U G67A cannot be ordered by yeast fitness: ≤ 0.5 for the first, ≤ 0.5 for the second.

U28G C29G G41A and U28A C55G C62G cannot be ordered by yeast fitness: ≤ 0.5 for the first, ≤ 0.5 for the second.

Going from U28G A69U to U28C G39C G44C G58A, the yeast fitness falls from 0.789 to ≤ 0.5.

Going from U28A U64G to U28C C34U C55U C61A, the yeast fitness falls from 0.709 to 0.592.

Going from U28C G48A C60A C62U to C29A A37U A43C, the yeast fitness rises from ≤ 0.5 to 0.733.

First: U28C A45C
Second: U28C A45U
The yeast fitness of the first is higher: 0.993 for the first, 0.985 for the second.

U28A U32C C49G G52A and U28C C33G G38A U64G cannot be ordered by yeast fitness: ≤ 0.5 for the first, ≤ 0.5 for the second.

Going from U28A C60G C66G A69G to U28A G63C, the yeast fitness rises from ≤ 0.5 to 0.624.

First: U28G A45C
Second: U28C A43C G67C
The yeast fitness of the first is higher: 0.655 for the first, 0.528 for the second.

First: U28C C49U G63U
Second: U28A U54A
The yeast fitness of the first is lower: 0.531 for the first, 0.594 for the second.

U28G C33G C49U G68C A69U and U28G C33G C49U cannot be ordered by yeast fitness: ≤ 0.5 for the first, ≤ 0.5 for the second.

U28G G41C U53A and U28C A37C G56A U59C cannot be ordered by yeast fitness: ≤ 0.5 for the first, ≤ 0.5 for the second.

Going from U28C C33G G38A U54C U64G to U28G A40U U59C, the yeast fitness rises from ≤ 0.5 to 0.576.

First: U28C A42C
Second: U28C U64C
The yeast fitness of the first is lower: 0.858 for the first, 0.877 for the second.

Compared with U28G A70G, U28G C33A A45C is lower in yeast fitness: 0.826 for the first, ≤ 0.5 for the second.

First: U28C A40U
Second: U28C A40C
The yeast fitness of the first is higher: 1.01 for the first, 0.902 for the second.

Compared with U28G A36G A65U, U28A G51C A57C is higher in yeast fitness: ≤ 0.5 for the first, 0.53 for the second.

Going from C29A to U28G G41C C55G A70U, the yeast fitness falls from 0.631 to ≤ 0.5.

For C29A A37G C49A U64C G68A, the yeast fitness was ≤ 0.5.
